Published values of several laboratories.
Protocols differ between the studies behind these lines.
Organism: Staphylococcus aureus
Effect on: microbial growth

CC(=O)Nc1nc(C)c(-c2ccc(Cl)c(S(=O)(=O)NCCO)c2)s1  MIC (NCTC8325): > 30 µM
COc1cc(/C=N\NC(=O)c2ccc(Br)cc2)ccc1OC(=O)c1cccs1  MIC: > 128 µg/mL
CC1CCN(CCCN2/C(=C/c3cc[n+](C)c4ccccc34)Sc3ccccc32)CC1.[I-]  MIC (broth dilution; ATCCBAA44): 2 µg/mL
C/C(=C\c1ccc(C#N)cc1)C(=O)Nc1ccc(C(=O)N[C@@H](CC(N)=O)C(=O)Nc2ccc(C(=O)Nc3ccc(C(=O)Nc4ccc(C(=O)O)cc4)c(O)c3OC(C)C)cc2)cc1  MIC (ATCC29213): 0.06 µg/mL
C[C@@H](O)[C@H]1C(=O)N2C(C(=O)O)=C(S[C@@H]3CN[C@H](C(=O)N(C)C)C3)[C@H](C)[C@H]12  MIC (broth dilution; KCTC1621; 16 h): 8 µM
O=C1NN=C(N=Cc2ccc(O)cc2O)C1=NNn1c(-c2ccccc2)nc2ccccc2c1=O  MIC (broth dilution; 24 h): 107 µM
COc1cccc(OC)c1C(=O)N[C@@H]1C(=O)N2[C@@H]1SC(C)(C)[C@@H]2C(=O)O  MIC (broth dilution; BAA1707 MRSA; drug-resistant strain): 18.8 µM
Cc1ccc2nc(-c3cccc(O)c3)[nH]c2c1  MIC (broth dilution; ATCC29213 MSSA): 32 µg/mL
C/C=C(\C)c1cc(O)c(C)c(OC(=O)c2c(C)c(Cl)c(O)c(Cl)c2O)c1  MIC (broth dilution; ATCC29213): 4 µg/mL
Clc1ccc(-c2nc3ccccc3[nH]2)c(Cl)c1  MIC (broth dilution; ATCC29213 MSSA): 128 µg/mL
C[C@@H]1[C@H](O)[C@@H](C)/C=C/C=C/C=C/C=C/C=C/C=C/C=C/[C@H](O[C@@H]2O[C@H](C)[C@@H](O)[C@H](N)[C@@H]2O)C[C@@H]2O[C@](O)(C[C@@H](O)C[C@@H](O)[C@H](O)CC[C@@H](O)C[C@@H](O)CC(=O)O[C@H]1C)C[C@H](O)[C@H]2C(=O)O  MIC (broth dilution; MB2865): > 128 µg/mL
O=[N+]([O-])c1ccc(-c2nc3ccccc3[nH]2)cc1  MIC (broth dilution; ATCC29213 MSSA): 128 µg/mL
Cc1cc(C)n(C(=O)c2ccc(-n3c(C)ccc3C)cc2)n1  MIC (broth dilution; ATCC11632; 18 h): 125 µg/mL
FC(F)(F)c1cc(-c2nnc(Sc3cc(Cl)nc(Sc4ccccc4)n3)[nH]2)cc(C(F)(F)F)c1  MIC (83254): 1.6 µM
O=C(O)CN1C(=O)/C(=C/c2c3ccccc3c(-c3ccc(N(c4ccccc4)c4ccccc4)cc3)c3ccccc23)NC1=S  MIC (broth dilution; ATCC6538): > 1000 µg/mL
Clc1ccc(-c2nc3ccccc3n2Cc2ccccc2)cc1  MIC (broth dilution; ATCC29213 MSSA): 64 µg/mL
Cc1ccc(C)n1-c1ccc(-c2nnc(-c3ccccc3Cl)[nH]2)cc1  MIC (broth dilution; ATCC11632; 18 h): 2 µg/mL
Clc1ccc(C2(c3ccc(-c4cn[nH]c4)cc3)CCNCC2)cc1  MIC (NCTC8325): > 30 µM
CC(C)Oc1c(NC(=O)c2ccc(NC(=O)[C@H](CC(N)=O)NC(=O)c3ccc(NC(=O)c4cc(=O)c(O)c[nH]4)cc3)cc2)ccc(C(=O)Nc2ccc(C(=O)O)cc2)c1O  MIC (ATCC29213): > 64 µg/mL
C=CCn1c(-c2ccc(Cl)cc2)nc2ccc(C)cc21  MIC (broth dilution; ATCC29213 MSSA): 32 µg/mL
CCCCCCC#Cc1cncc(-c2nnc(SCc3ccc(Cl)c(F)c3)n2C)c1  MIC (MRSA; drug-resistant strain): ≥ 20 µg/mL
CC(C)Oc1c(NC(=O)c2ccc(NC(=O)[C@H](CC(N)=O)NC(=O)c3ccc(NC(=O)c4ccc(NC(=O)c5ccc([N+](=O)[O-])cc5)cc4)cc3)cc2)ccc(C(=O)Nc2ccc(C(=O)O)cc2)c1O  MIC (ATCC29213): > 64 µg/mL
COc1ccc(NCc2ccc(Oc3ccccn3)cc2)cc1  MIC: > 3.1 µg/mL
C/C=C(\C)c1cc(O)c(C)c(OC(=O)c2c(C)cc(O)c(Cl)c2O)c1  MIC (broth dilution; 16162): 8 µg/mL
COc1cc2c(Nc3ccc(NC(=O)c4ccccc4)cc3)ncnc2cc1OCCCN1CCOCC1  MIC (NCTC8325): > 30 µM
CC(C)Oc1c(NC(=O)c2ccc(NC(=O)[C@H](CC(N)=O)NC(=O)c3ccc(NC(=O)c4ccccc4[N+](=O)[O-])cc3)cc2)ccc(C(=O)Nc2ccc(C(=O)O)cc2)c1O  MIC (ATCC29213): > 64 µg/mL
C=CCn1c(-c2ccc([N+](=O)[O-])cc2)nc2ccccc21  MIC (broth dilution; ATCC29213 MSSA): 32 µg/mL
CC(C)Oc1c(NC(=O)c2ccc(NC(=O)[C@H](CC(N)=O)NC(=O)c3ccc(NC(=O)c4ccc(S(C)(=O)=O)cc4)cc3)cc2)ccc(C(=O)Nc2ccc(C(=O)O)cc2)c1O  MIC (ATCC29213): > 64 µg/mL
O=C1NC(=S)N/C1=C\c1c2ccccc2c(-c2ccc(N(c3ccccc3)c3ccccc3)cc2)c2ccccc12  MIC (broth dilution; ATCC6538): > 1000 µg/mL
CC1(C)S[C@@H]2[C@H](NC(=O)[C@H](N)c3ccccc3)C(=O)N2[C@H]1C(=O)O  MIC (broth dilution; 16162): 16 µg/mL
CCC1(C)CC(OC(=O)CSc2nnc(N)[nH]2)C2(C)C(C)CCC3(CCC(=O)C32)C(C)C1O (stereo not shown)  MIC: 0.5 µg/mL
C/C=C(\C)c1cc(OC(=O)c2c(O)c(C)c(O)c(Cl)c2/C(C)=C/C)c(C)c(O)c1C(=O)O  MIC (broth dilution; ATCC29213): 64 µg/mL
O=C1C=CC(=O)c2c1ccc1c2[nH]c2ccccc21  MIC (ATCC29213): 4 µg/mL
O=C(O)CN1C(=O)/C(=C/c2ccc(-c3ccc(N(c4ccccc4)c4ccccc4)cc3)c3ccccc23)NC1=S  MIC (broth dilution; ATCC43300): > 1000 µg/mL
C[S+]([O-])c1ccc(-c2nc(-c3ccc(F)cc3)c(-c3ccncc3)[nH]2)cc1 (stereo not shown)  MIC (NCTC8325): > 30 µM
CC1(C)S[C@@H]2[C@H](NC(=O)COc3ccccc3)C(=O)N2[C@H]1C(=O)O  MIC (broth dilution; ATCC25923; 18 h): 2 µg/mL
CC(C)Oc1c(NC(=O)c2ccc(NC(=O)[C@H](CC(N)=O)NC(=O)c3ccc(CCNC(=O)c4ccc(C#N)cc4)cc3)cc2)ccc(C(=O)Nc2ccc(C(=O)O)cc2)c1O  MIC (ATCC29213): > 64 µg/mL
O=C(CCCCCCCCCC[P+](c1ccccc1)(c1ccccc1)c1ccccc1)Nc1ccc(O)c(O)c1.[Br-]  MIC (broth dilution; ATCC43300 MRSA; 18 h): 16 µg/mL
CO[C@H]1/C=C/O[C@@]2(C)Oc3c(C)c(O)c4c(O)c(c(/C=N/N5CCN(C)CC5)c(O)c4c3C2=O)NC(=O)/C(C)=C\C=C\[C@H](C)[C@H](O)[C@@H](C)[C@@H](O)[C@@H](C)[C@H](OC(C)=O)[C@@H]1C  MIC (NCTC8325): 0.009 to 0.018 µM
O=C(COC(=O)c1n[nH]c2ccccc12)Nc1ccc(N2CCCCC2)cc1  MIC: > 128 µg/mL
CN[C@H](CC(C)C)C(=O)N[C@H]1C(=O)N[C@@H](CC(N)=O)C(=O)N[C@H]2C(=O)N[C@H]3C(=O)N[C@H](C(=O)N[C@H](C(=O)O)c4cc(O)cc(O)c4-c4cc3ccc4O)[C@H](O)c3ccc(c(Cl)c3)Oc3cc2cc(c3O[C@@H]2O[C@H](CO)[C@@H](O)[C@H](O)[C@H]2O[C@H]2C[C@](C)(N)[C@H](O)[C@H](C)O2)Oc2ccc(cc2Cl)[C@H]1O  MIC (ATCC25923): 0.39 µg/mL
O=C(Nc1ccccc1F)c1ccccc1O  MIC (broth dilution; ATCC29213): 32 µg/mL
CC(=O)NC[C@H]1CN(c2ccc(N3CCOCC3)c(F)c2)C(=O)O1  MIC (clinical isolate): 1.56 µg/mL
c1cncc(-c2nc3ccccc3[nH]2)c1  MIC (broth dilution; ATCC29213 MSSA): 128 µg/mL
Cc1cnc(Nc2ccc(OCCN3CCCC3)cc2)nc1Nc1cccc(S(=O)(=O)NC(C)(C)C)c1  MIC (NCTC8325): > 30 µM
NC[C@H]1O[C@H](O[C@H]2[C@H](O)[C@@H](O[C@H]3O[C@H](CO)[C@@H](O)[C@H](N)[C@H]3O)[C@H](N)C[C@@H]2N)[C@H](N)C[C@@H]1O  MIC (129; clinical isolate): > 100 µM
O=C1NC(=S)N/C1=C\c1ccc(-c2ccc(N(c3ccccc3)c3ccccc3)cc2)cc1  MIC (broth dilution; ATCC25923): > 1000 µg/mL
C=CCn1c(-c2ccc(OC)c(OC)c2)nc2ccccc21  MIC (broth dilution; ATCC29213 MSSA): 128 µg/mL
CCCN/C(=N/C)c1ccc(NC(=O)c2ccc(C(=O)Nc3ccc(/C(=N\C)NCCC)cc3)cc2)cc1  MIC: 16 µg/mL
Clc1cccc(NCc2ccc(Oc3ccccn3)cc2)c1  MIC: 1.8 µg/mL
COc1cc(OC)c2cc(C(=O)NCc3ccc(C)cc3)cc(O)c2c1  MIC (broth dilution; ATCC29213 MSSA): 32 µg/mL
O=C(Nc1ccc(OC(F)(F)F)cc1)c1sccc1NCc1ccnc2ccccc12  MIC (NCTC8325): > 30 µM
COc1c(C)c(OC(=O)c2ccccc2)c(C)c(O)c1C(=O)/C=C/c1ccccc1  MIC (broth dilution; ATCC25923): 5000 µg/mL
O=C(Nc1ccc(Cl)c(C(F)(F)F)c1)Nc1cccc2c1OC(F)(F)O2  MIC (NCTC8325): 0.5 µM
CC(C)Oc1c(NC(=O)c2ccc(NC(=O)[C@H](CC(N)=O)NC(=O)c3ccc(NC(=O)c4ccc(C5(C(F)(F)F)N=N5)cc4)cc3)cc2)ccc(C(=O)Nc2ccc(C(=O)O)cc2)c1O  MIC (ATCC29213): > 64 µg/mL
CN[C@H](CC(C)C)C(=O)N[C@H]1C(=O)N[C@@H](CC(N)=O)C(=O)N[C@H]2C(=O)N[C@H]3C(=O)N[C@H](C(=O)N[C@H](C(=O)O)c4cc(O)cc(O)c4-c4cc3ccc4O)[C@H](O)c3ccc(c(Cl)c3)Oc3cc2cc(c3O[C@@H]2O[C@H](CO)[C@@H](O)[C@H](O)[C@H]2O[C@H]2C[C@](C)(N)[C@H](O)[C@H](C)O2)Oc2ccc(cc2Cl)[C@H]1O  MIC (broth dilution; 745524): 1 µg/mL
COc1c(C)c(OC(C)=O)c(C)c(OC(C)=O)c1C(=O)/C=C/c1ccccc1  MIC (broth dilution; ATCC25923): 5000 µg/mL
O=C(O)CN1C(=O)/C(=C/c2ccc(-c3ccc(N(c4ccccc4)c4ccccc4)cc3)cc2)NC1=S  MIC (broth dilution; ATCC25923): 3.9 µg/mL
